Reference: PMC8548355 (Medicinal Chemistry Research, 2021)
≈ marks a conversion by molar mass, not a printed value.

Key:
E. coli ATCC 25922 = experiment: MIC by broth microdilution against E. coli ATCC 25922; format: cell-based; details: Escherichia coli, ATCC25922, read-out: MIC against E. coli ATCC 25922
[1] = tested on: clinical MDR S. aureus isolates (MRSA and VRSA); experiment: MIC against clinical MDR S. aureus isolates, whole panel; format: cell-based, Staphylococcus aureus; details: nine MRSA and three VRSA strains
K. pneumoniae BAA 1705 = experiment: MIC by broth microdilution against K. pneumoniae BAA 1705; format: cell-based; details: Klebsiella pneumoniae, BAA1705, read-out: MIC against K. pneumoniae BAA 1705
MRSA NRS 10198 = experiment: MIC against clinical MRSA isolate NRS 10198; format: cell-based; details: Staphylococcus aureus, MRSA|NRS10198, read-out: MIC against MRSA NRS 10198
VRSA VRS 1 = experiment: MIC against clinical VRSA isolate VRS 1; format: cell-based; details: Staphylococcus aureus, read-out: MIC against VRSA VRS 1
MRSA NRS 10100 = experiment: MIC against clinical MRSA isolate NRS 10100; format: cell-based; details: Staphylococcus aureus, MRSA|NRS10100, read-out: MIC against MRSA NRS 10100
MRSA NRS 10194 = experiment: MIC against clinical MRSA isolate NRS 10194; format: cell-based; details: Staphylococcus aureus, MRSA|NRS10194, read-out: MIC against MRSA NRS 10194
VRSA VRS 12 = experiment: MIC against clinical VRSA isolate VRS 12; format: cell-based; details: Staphylococcus aureus, read-out: MIC against VRSA VRS 12
VRSA VRS 4 = experiment: MIC against clinical VRSA isolate VRS 4; format: cell-based; details: Staphylococcus aureus, read-out: MIC against VRSA VRS 4
MRSA NRS 10192 = experiment: MIC against clinical MRSA isolate NRS 10192; format: cell-based; details: Staphylococcus aureus, MRSA|NRS10192, read-out: MIC against MRSA NRS 10192
A. baumannii BAA 1605 = experiment: MIC by broth microdilution against A. baumannii BAA 1605; format: cell-based; details: Acinetobacter baumannii, BAA1605, read-out: MIC against A. baumannii BAA 1605
MRSA NRS 10186 = experiment: MIC against clinical MRSA isolate NRS 10186; format: cell-based; details: Staphylococcus aureus, MRSA|NRS10186, read-out: MIC against MRSA NRS 10186
S. aureus ATCC 29213 [2] = experiment: MIC by broth microdilution against S. aureus ATCC 29213; format: cell-based, Staphylococcus aureus; details: Staphylococcus aureus, ATCC29213, read-out: MIC against S. aureus ATCC 29213, broth microdilution, 37 °C, 16–18 h
MRSA NRS 10193 = experiment: MIC against clinical MRSA isolate NRS 10193; format: cell-based; details: Staphylococcus aureus, MRSA|NRS10193, read-out: MIC against MRSA NRS 10193
MRSA NRS 10191 = experiment: MIC against clinical MRSA isolate NRS 10191; format: cell-based; details: Staphylococcus aureus, MRSA|NRS10191, read-out: MIC against MRSA NRS 10191
MRSA NRS 10129 = experiment: MIC against clinical MRSA isolate NRS 10129; format: cell-based; details: Staphylococcus aureus, MRSA|NRS10129, read-out: MIC against MRSA NRS 10129
MRSA NRS 10119 = experiment: MIC against clinical MRSA isolate NRS 10119; format: cell-based; details: Staphylococcus aureus, MRSA|NRS10119, read-out: MIC against MRSA NRS 10119
Vero cells (ATCC CCL-81) = experiment: Cell cytotoxicity assay; format: cell-based; details: CC50 Vero cells / MIC S. aureus ATCC 29213
S. aureus ATCC 29213 [3] = experiment: Drug interaction of 22 with FDA-approved drugs, checkerboard method; format: cell-based, Staphylococcus aureus; details: for MIC of drug in the presence of “22” “B”: S. aureus ATCC 29213, checkerboard, in combination with 22; for MIC: Staphylococcus aureus, ATCC29213, 24 h, read-out: MIC (drug alone); for Inference (drug interaction): combination of 22 with the drug, S. aureus ATCC 29213
S. aureus ATCC 29213 [4] = experiment: Time–kill kinetics; format: cell-based, Staphylococcus aureus; details: 10× MIC, 24 h
Procedure, shortened: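 Bacteria diluted to ~10^6 cfu/mL and exposed to test compound at 1× and 10× MIC, with controls, at 37 °C for 24 h. Samples taken at 1, 6 and 24 h, serially diluted ten-fold in PBS, and spread on MHA. Plates incubated at 37 °C for 24 h and colonies counted. Surviving cfu/mL plotted against time with and without compound.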

Row | Compound | MIC (E. coli ATCC 25922) | MIC against MRSA and VRSA isolates (range over the panel) [1] | MIC (K. pneumoniae BAA 1705) | MIC (MRSA NRS 10198) | MIC (VRSA VRS 1) | MIC (MRSA NRS 10100) | MIC (MRSA NRS 10194) | MIC (VRSA VRS 12) | MIC (VRSA VRS 4) | MIC (MRSA NRS 10192) | MIC (A. baumannii BAA 1605) | MIC (MRSA NRS 10186) | MIC (S. aureus ATCC 29213 [2]) | MIC (MRSA NRS 10193) | MIC (MRSA NRS 10191) | MIC (MRSA NRS 10129) | MIC (MRSA NRS 10119) | Selectivity index with respect to S. aureus ATCC 29213 (SI) (Vero cells (ATCC CCL-81)) | MIC of drug in the presence of “22” “B” (S. aureus ATCC 29213 [3]) | MIC (S. aureus ATCC 29213 [3]) | further results
1 | O=C(Nc1ccc(Cl)c(C(F)(F)F)c1)c1cc(Cl)ccc1O [Compound 20, 5-Chloro-N-(4ʹ-chloro-3ʹ-(trifluoromethyl)phenyl)-2-hydroxybenzamide] | > 64 µg/mL | 0.25 to 0.5 µg/mL | > 64 µg/mL | 0.5 µg/mL (≈ 1.43 µM) | 0.5 µg/mL (≈ 1.43 µM) | 0.5 µg/mL (≈ 1.43 µM) | 0.5 µg/mL (≈ 1.43 µM) | 0.5 µg/mL (≈ 1.43 µM) | 0.25 µg/mL (≈ 0.714 µM) | 0.5 µg/mL (≈ 1.43 µM) | > 64 µg/mL | 0.5 µg/mL (≈ 1.43 µM) | 0.25 µg/mL (≈ 0.714 µM) | 0.5 µg/mL (≈ 1.43 µM) | 0.5 µg/mL (≈ 1.43 µM) | 0.5 µg/mL (≈ 1.43 µM) | 0.5 µg/mL (≈ 1.43 µM) |  |  |  | 
2 | O=C(Nc1ccc(Br)c(C(F)(F)F)c1)c1ccccc1O [Compound 21, N-(4ʹ-bromo-3ʹ-(trifluoromethyl)phenyl)-2-hydroxybenzamide] | > 64 µg/mL |  | > 64 µg/mL |  |  |  |  |  |  |  | > 64 µg/mL |  | 0.5 µg/mL (≈ 1.39 µM) |  |  |  |  | <10 |  |  | 
3 | O=C(Nc1cccc(C(F)(F)F)c1)c1cc(Cl)ccc1O [Compound 23, 5-Chloro-N-(3ʹ-(trifluoromethyl)phenyl)-2-hydroxybenzamide] | > 64 µg/mL |  | > 64 µg/mL |  |  |  |  |  |  |  | > 64 µg/mL |  | 0.5 µg/mL (≈ 1.58 µM) |  |  |  |  | <10 |  |  | 
4 | O=C(Nc1ccc(Cl)cc1)c1cc(Cl)ccc1O [Compound 24, 5-Chloro-N-(4ʹ-chlorophenyl)-2-hydroxybenzamide] | > 64 µg/mL | 0.25 to 0.5 µg/mL | > 64 µg/mL | 0.5 µg/mL (≈ 1.77 µM) | 0.5 µg/mL (≈ 1.77 µM) | 0.5 µg/mL (≈ 1.77 µM) | 0.5 µg/mL (≈ 1.77 µM) | 0.5 µg/mL (≈ 1.77 µM) | 0.5 µg/mL (≈ 1.77 µM) | 0.5 µg/mL (≈ 1.77 µM) | > 64 µg/mL | 0.5 µg/mL (≈ 1.77 µM) | 0.5 µg/mL (≈ 1.77 µM) | 0.5 µg/mL (≈ 1.77 µM) | 0.5 µg/mL (≈ 1.77 µM) | 0.5 µg/mL (≈ 1.77 µM) | 0.25 µg/mL (≈ 0.886 µM) |  |  |  | 
5 | O=C(Nc1ccc(Br)cc1)c1cc(Cl)ccc1O [Compound 25, 5-Chloro-N-(4ʹ-bromophenyl)-2-hydroxybenzamide] | > 64 µg/mL | 0.25 to 0.5 µg/mL | > 64 µg/mL | 0.5 µg/mL (≈ 1.53 µM) | 0.5 µg/mL (≈ 1.53 µM) | 0.5 µg/mL (≈ 1.53 µM) | 0.5 µg/mL (≈ 1.53 µM) | 0.5 µg/mL (≈ 1.53 µM) | 0.5 µg/mL (≈ 1.53 µM) | 0.5 µg/mL (≈ 1.53 µM) | > 64 µg/mL | 0.5 µg/mL (≈ 1.53 µM) | 0.5 µg/mL (≈ 1.53 µM) | 0.5 µg/mL (≈ 1.53 µM) | 0.5 µg/mL (≈ 1.53 µM) | 0.5 µg/mL (≈ 1.53 µM) | 0.25 µg/mL (≈ 0.766 µM) |  |  |  | 
6 | C[C@H]1COc2c(N3CCN(C)CC3)c(F)cc3c(=O)c(C(=O)O)cn1c23 [Levofloxacin, reference compound] | 0.0156 µg/mL (≈ 0.0432 µM) |  | 64 µg/mL (≈ 177 µM) | 32 µg/mL (≈ 88.6 µM) | 64 µg/mL (≈ 177 µM) | 0.25 µg/mL (≈ 0.692 µM) | 0.125 µg/mL (≈ 0.346 µM) | 32 µg/mL (≈ 88.6 µM) | > 64 µg/mL | 8 µg/mL (≈ 22.1 µM) | 8 µg/mL (≈ 22.1 µM) | 8 µg/mL (≈ 22.1 µM) | 0.25 µg/mL (≈ 0.692 µM) | 32 µg/mL (≈ 88.6 µM) | 16 µg/mL (≈ 44.3 µM) | 0.25 µg/mL (≈ 0.692 µM) | 16 µg/mL (≈ 44.3 µM) | >400 | 0.25 µg/mL | 0.25 µg/mL | Inference (drug interaction) (S. aureus ATCC 29213 [3]): No interaction
7 | C[C@@H](O)[C@H]1C(=O)N2C(C(=O)O)=C(S[C@@H]3CN[C@H](C(=O)N(C)C)C3)[C@H](C)[C@H]12 [Meropenem, reference compound] |  |  |  | > 64 µg/mL | > 64 µg/mL | 64 µg/mL (≈ 167 µM) | 4 µg/mL (≈ 10.4 µM) | 16 µg/mL (≈ 41.7 µM) | > 64 µg/mL | 32 µg/mL (≈ 83.4 µM) |  | 16 µg/mL (≈ 41.7 µM) |  | > 64 µg/mL | > 64 µg/mL | 16 µg/mL (≈ 41.7 µM) | > 64 µg/mL |  | 0.5 µg/mL | 0.5 µg/mL | Inference (drug interaction) (S. aureus ATCC 29213 [3]): No interaction
8 | COc1cccc(OC)c1C(=O)N[C@@H]1C(=O)N2[C@@H]1SC(C)(C)[C@@H]2C(=O)O [Methicillin, reference compound] |  |  |  | > 64 µg/mL | > 64 µg/mL | > 64 µg/mL | 32 µg/mL (≈ 84.1 µM) | > 64 µg/mL | > 64 µg/mL | > 64 µg/mL |  | 64 µg/mL (≈ 168 µM) |  | > 64 µg/mL | > 64 µg/mL | 32 µg/mL (≈ 84.1 µM) | > 64 µg/mL |  |  |  | 
9 | CN[C@H](CC(C)C)C(=O)N[C@H]1C(=O)N[C@@H](CC(N)=O)C(=O)N[C@H]2C(=O)N[C@H]3C(=O)N[C@H](C(=O)N[C@H](C(=O)O)c4cc(O)cc(O)c4-c4cc3ccc4O)[C@H](O)c3ccc(c(Cl)c3)Oc3cc2cc(c3O[C@@H]2O[C@H](CO)[C@@H](O)[C@H](O)[C@H]2O[C@H]2C[C@](C)(N)[C@H](O)[C@H](C)O2)Oc2ccc(cc2Cl)[C@H]1O [Vancomycin, reference compound] |  |  |  | 2 µg/mL (≈ 1.38 µM) | > 64 µg/mL | 2 µg/mL (≈ 1.38 µM) | 1 µg/mL (≈ 0.69 µM) | > 64 µg/mL | > 64 µg/mL | 2 µg/mL (≈ 1.38 µM) |  | 1 µg/mL (≈ 0.69 µM) |  | 2 µg/mL (≈ 1.38 µM) | 2 µg/mL (≈ 1.38 µM) | 1 µg/mL (≈ 0.69 µM) | 2 µg/mL (≈ 1.38 µM) |  | 0.5 µg/mL | 1 µg/mL | cfu reduction in time–kill kinetics (S. aureus ATCC 29213 [4]): ~ 9 log10 cfu/mL; Inference (drug interaction) (S. aureus ATCC 29213 [3]): No interaction
